Values after ≈ are worked out from the molar mass of the structure shown.
Legend:
Gamma-secretase = test: Inhibition of gamma secretase in human SKNBE2 cells expressing human APP695 assessed as reduction in Abeta42 levels incubated for 18 hrs by sandwich ELISA
[1] = Inhibition of gamma secretase in mouse Neuro2 cells expressing endogenous levels of amyloid precursor protein assessed as reduction in Abeta42 levels incubated for 18 hrs by sandwich ELISA; format: cell-based
In short: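 IC50 as concentration reducing Aβ42 by 50%; mean of at least 2 determinations; mouse assay.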

[2] = Drug concentration in mouse plasma at 30 mg/kg, po measured after 4 hrs by LC/MS/MS method; format: ADME, organism-based
In short: (§1)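 Mice dosed orally at 30 mg/kg; plasma and brain sampled 4 h post-dose; compound quantified by qualified research LC–MS/MS; brain/plasma ratio at 4 h.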

[3] = Drug concentration in mouse brain at 30 mg/kg, po measured after 4 hrs by LC/MS/MS method; format: ADME, organism-based; conditions: read-out: Drug uptake
In short: as §1

Mus musculus [4] = test: In vivo inhibition of gamma secretase in mouse increase in Abeta38 levels in brain at 30 mg/kg, po measured after 4 hrs relative to control; parameters: scale not given: the % may be the effect or the level left
Mus musculus [5] = test: In vivo inhibition of gamma secretase in mouse assessed as assessed as reduction in Abeta42 levels in brain at 30 mg/kg, po measured after 4 hrs relative to control; format: functional
[6] = Fraction of unbound in rat brain
[7] = Free drug concentration in mouse brain; format: ADME, tissue-based; conditions: in vivo
In short: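 Free brain concentration calculated as fu,b × total brain level (μM), mouse 30 mg/kg p.o., 4 h.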

[8] = Ratio of drug concentration in brain to plasma of mouse at 30 mg/kg, po measured after 4 hrs by LC/MS/MS method; format: ADME, organism-based; conditions: read-out: BPR
In short: as §1

[9] = Metabolic stability in human liver microsomes assessed as compound metabolism at 1 uM incubated for 15 mins; format: ADME, Microsome; conditions: read-out: Drug metabolism
In short: (§2)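 Compound at 1 μM incubated 15 min with human, mouse or dog liver microsomes; percent metabolized reported.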

hERG (KCNH2) = hERG (KCNH2) (Homo sapiens, UniProt Q12809); test: Inhibition of human ERG assessed as inhibition of IKr current at 3 uM by patch express assay
In short: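 Human ERG: percent inhibition of IKr current at 3 μM.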

Cytochrome P450 2C19 = Cytochrome P450 2C19 (Homo sapiens, UniProt P33261); test: Inhibition of CYP2C19 (unknown origin); format: ADME
Cytochrome P450 2D6 = Cytochrome P450 2D6 (Homo sapiens, UniProt P10635); test: Inhibition of CYP2D6 (unknown origin); format: ADME
Cytochrome P450 2C9 = Cytochrome P450 2C9 (Homo sapiens, UniProt P11712); test: Inhibition of CYP2C9 (unknown origin); format: ADME
[10] = Metabolic stability in dog liver microsomes assessed as compound metabolism at 1 uM incubated for 15 mins; format: ADME, Canis lupus familiaris, Microsome; conditions: read-out: Drug metabolism
In short: as §2

[11] = molecular target: Voltage-gated inwardly rectifying potassium channel KCNH2 (Homo sapiens, UniProt Q12809); test: Inhibition of human ERG by receptor binding assay
In short: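 Receptor binding on human hERG channel; IC50 reported.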

Cytochrome P450 3A4 = Cytochrome P450 3A4 (Homo sapiens, UniProt P08684); test: Activation of CYP3A4 (unknown origin) using midazolam; format: ADME
[12] = Kinetic solubility of the compound in pH 7.4 buffer; format: physicochemical; conditions: read-out: Kinetic_solubility
[13] = Metabolic stability in mouse liver microsomes assessed as compound metabolism at 1 uM incubated for 15 mins; format: ADME, Microsome; conditions: read-out: Drug metabolism
In short: as §2

[14] = Lipophilicity, log P of the compound; format: physicochemical; conditions: octanol/water
[15] = molecular target: Gamma-secretase (Homo sapiens) (UniProt Q96BI3+Q9NZ42+Q8WW43+P49768+Q92542+P49810); test: Inhibition of gamma secretase in human SKNBE2 cells expressing human APP695 assessed as increase in Abeta38 levels at 10 uM incubated for 18 hrs by sandwich ELISA; format: cell-based; parameters: scale not given: the % may be the effect or the level left

Chain of Cytochrome P450 2C19 (P33261 whole entry): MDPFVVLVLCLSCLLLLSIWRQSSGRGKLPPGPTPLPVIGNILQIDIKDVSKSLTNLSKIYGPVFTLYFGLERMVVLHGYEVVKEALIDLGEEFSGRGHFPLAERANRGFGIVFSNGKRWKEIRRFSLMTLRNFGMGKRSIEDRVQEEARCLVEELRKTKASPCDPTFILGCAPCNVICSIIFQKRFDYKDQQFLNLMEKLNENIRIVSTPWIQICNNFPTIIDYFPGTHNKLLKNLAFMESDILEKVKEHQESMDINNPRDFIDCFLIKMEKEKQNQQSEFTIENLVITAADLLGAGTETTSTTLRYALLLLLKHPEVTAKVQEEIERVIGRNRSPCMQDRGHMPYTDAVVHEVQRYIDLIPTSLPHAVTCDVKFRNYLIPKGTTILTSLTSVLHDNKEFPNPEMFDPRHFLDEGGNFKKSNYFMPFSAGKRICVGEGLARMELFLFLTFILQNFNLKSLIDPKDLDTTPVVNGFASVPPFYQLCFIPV
Chain of Cytochrome P450 3A4 (P08684 whole entry): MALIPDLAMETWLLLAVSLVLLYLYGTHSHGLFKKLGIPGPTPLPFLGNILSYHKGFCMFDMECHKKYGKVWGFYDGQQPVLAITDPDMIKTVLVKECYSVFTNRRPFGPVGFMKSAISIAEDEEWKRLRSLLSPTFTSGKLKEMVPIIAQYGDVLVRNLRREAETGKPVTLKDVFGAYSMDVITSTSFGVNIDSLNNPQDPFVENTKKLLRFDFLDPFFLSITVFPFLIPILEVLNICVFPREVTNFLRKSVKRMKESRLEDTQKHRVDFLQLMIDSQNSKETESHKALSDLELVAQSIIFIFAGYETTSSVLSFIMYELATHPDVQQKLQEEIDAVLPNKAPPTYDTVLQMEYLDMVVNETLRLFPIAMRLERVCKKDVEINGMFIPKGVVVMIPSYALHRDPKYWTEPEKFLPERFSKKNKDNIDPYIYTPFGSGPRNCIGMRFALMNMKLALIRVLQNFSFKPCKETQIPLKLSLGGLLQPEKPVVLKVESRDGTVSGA
Chain of Cytochrome P450 2C9 (P11712 whole entry): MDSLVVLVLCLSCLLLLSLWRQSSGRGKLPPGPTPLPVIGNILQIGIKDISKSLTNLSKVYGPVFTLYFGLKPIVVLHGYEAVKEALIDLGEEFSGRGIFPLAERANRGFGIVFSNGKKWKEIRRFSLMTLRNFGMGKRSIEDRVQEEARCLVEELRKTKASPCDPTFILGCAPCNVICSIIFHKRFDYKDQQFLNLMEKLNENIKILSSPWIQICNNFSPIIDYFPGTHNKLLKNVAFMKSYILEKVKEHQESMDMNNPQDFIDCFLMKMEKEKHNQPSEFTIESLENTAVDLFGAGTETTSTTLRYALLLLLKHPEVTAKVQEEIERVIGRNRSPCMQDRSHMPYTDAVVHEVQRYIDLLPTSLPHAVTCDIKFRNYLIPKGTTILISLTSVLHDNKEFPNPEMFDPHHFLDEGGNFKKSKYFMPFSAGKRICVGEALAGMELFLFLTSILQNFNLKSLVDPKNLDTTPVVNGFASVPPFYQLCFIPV
Chain of hERG (KCNH2) (Q12809 whole entry): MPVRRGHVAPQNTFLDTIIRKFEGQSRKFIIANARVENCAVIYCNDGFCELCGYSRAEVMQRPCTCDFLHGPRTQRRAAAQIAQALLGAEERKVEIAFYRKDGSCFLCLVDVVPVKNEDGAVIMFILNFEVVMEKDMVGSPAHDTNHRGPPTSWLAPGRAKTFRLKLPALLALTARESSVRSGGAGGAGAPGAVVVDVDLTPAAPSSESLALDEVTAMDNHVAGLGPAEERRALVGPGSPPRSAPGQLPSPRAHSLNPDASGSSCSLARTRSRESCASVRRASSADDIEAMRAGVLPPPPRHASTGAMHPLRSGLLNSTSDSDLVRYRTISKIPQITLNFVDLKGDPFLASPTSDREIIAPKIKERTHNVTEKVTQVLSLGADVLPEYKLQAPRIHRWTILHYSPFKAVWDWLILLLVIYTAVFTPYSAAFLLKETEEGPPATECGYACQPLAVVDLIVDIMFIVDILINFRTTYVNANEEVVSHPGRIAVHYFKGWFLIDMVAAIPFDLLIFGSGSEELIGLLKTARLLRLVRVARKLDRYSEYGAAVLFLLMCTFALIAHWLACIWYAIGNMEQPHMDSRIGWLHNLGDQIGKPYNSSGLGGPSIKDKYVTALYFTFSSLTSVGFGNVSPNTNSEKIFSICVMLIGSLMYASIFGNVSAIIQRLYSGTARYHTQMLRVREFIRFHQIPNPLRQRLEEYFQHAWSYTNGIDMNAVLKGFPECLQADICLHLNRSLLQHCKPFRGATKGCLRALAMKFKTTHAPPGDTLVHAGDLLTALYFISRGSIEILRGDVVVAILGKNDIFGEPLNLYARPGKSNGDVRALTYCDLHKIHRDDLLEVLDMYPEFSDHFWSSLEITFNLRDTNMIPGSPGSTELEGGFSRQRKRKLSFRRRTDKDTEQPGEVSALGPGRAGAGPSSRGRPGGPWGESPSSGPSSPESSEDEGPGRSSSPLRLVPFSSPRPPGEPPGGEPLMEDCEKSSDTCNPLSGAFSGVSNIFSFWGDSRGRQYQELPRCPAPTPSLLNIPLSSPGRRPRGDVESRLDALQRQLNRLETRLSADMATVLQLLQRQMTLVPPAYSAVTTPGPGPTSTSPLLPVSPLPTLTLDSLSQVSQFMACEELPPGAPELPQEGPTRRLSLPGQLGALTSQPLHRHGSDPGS
Chain of Voltage-gated inwardly rectifying potassium channel KCNH2 (Q12809 whole entry): as above
Chain of Cytochrome P450 2D6 (P10635 whole entry): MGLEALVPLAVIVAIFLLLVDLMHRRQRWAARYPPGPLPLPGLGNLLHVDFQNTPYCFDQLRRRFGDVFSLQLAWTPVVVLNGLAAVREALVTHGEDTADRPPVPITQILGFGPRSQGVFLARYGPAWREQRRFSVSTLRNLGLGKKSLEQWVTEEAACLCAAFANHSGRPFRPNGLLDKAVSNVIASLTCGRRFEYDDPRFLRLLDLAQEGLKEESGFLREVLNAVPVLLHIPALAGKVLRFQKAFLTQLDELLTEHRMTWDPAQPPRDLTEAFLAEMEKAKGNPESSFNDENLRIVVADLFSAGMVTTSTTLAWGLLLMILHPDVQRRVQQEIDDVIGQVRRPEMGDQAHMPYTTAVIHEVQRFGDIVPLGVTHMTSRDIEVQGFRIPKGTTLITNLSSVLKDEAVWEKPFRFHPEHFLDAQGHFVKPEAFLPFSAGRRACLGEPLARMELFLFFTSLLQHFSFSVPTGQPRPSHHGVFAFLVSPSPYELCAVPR

Row | SMILES | IC50 (Gamma-secretase) [µM] | IC50 [1] [µM] | concentration at 4 h [2] [µM] | concentration at 4 h [3] [µM] | Activity (Mus musculus [4]) [%] | inhibition in vivo at 30 mg/kg (Mus musculus [5]) [%] | further results
1 | COCc1ccccc1[C@@H]1OCCn2cc(-c3cc4c(OC)c(C#N)ccc4[nH]3)nc21 | 0.11 | 0.085 | – | – | – | – | –
2 | COc1cc2[nH]c(-c3nc4n(n3)CCCC4c3ccccc3C(F)(F)F)cc2cc1C#N (racemic) | 0.107 | 0.166 | – | – | – | – | –
3 | COc1cc(Nc2cccn3cc(-c4ccc(F)cc4)nc23)ccc1C#N | – | > 10 | – | – | – | – | –
4 | COc1c(C#N)ccc2[nH]c(-c3cn4c(n3)[C@H](c3ccccc3Cl)O[C@H](C)C4)cc12 | 0.017 | – | – | – | – | – | –
5 | CCc1cc(CCC#N)ccc1N1CCc2c(C)nc(Nc3ccc(C#N)cc3)nc21 | – | 0.78 | – | – | – | – | Activity [15]: 240%
6 | COc1c(C#N)ccc2[nH]c(-c3cn4c(n3)C(c3ccc(F)cc3C)CCC4)cc12 (racemic) | 0.112 | 0.05 | 4.5 | 1.9 | 17 | 51 | –
7 | COc1cc(/C=C/c2nc3n(n2)CCC[C@H]3c2ccccc2C(F)(F)F)ccc1C#N | – | 0.275 | – | – | – | – | –
8 | Cc1cn(-c2ccc3[nH]c(-c4nc(-c5cccc(C(F)(F)F)c5)n(C)n4)cc3c2)cn1 | – | 0.085 | – | – | – | – | –
9 | COc1c(C#N)ccc2[nH]c(-c3nc4n(n3)CCO[C@@H]4c3ccccc3C(F)(F)F)cc12 | 0.603 | 0.295 | – | – | – | – | –
10 | N#Cc1ccc2cc(-c3nc4n(n3)CCCC4c3ccccc3C(F)(F)F)[nH]c2c1 (racemic) | 3.98 | 8.5 | – | – | – | – | –
11 | COc1cc(Nc2cccn3cc(-c4ccc(F)cc4)nc23)ccc1-n1cnc(C)c1 | – | 0.182 | – | – | – | – | –
12 | Cn1c(-c2nc3n(n2)CCCC3c2ccccc2C(F)(F)F)cc2cc(C#N)ccc21 (racemic) | 4 | > 10 | – | – | – | – | –
13 | N#CCCNc1cc(Cc2c(Cl)cccc2Cl)nc(Nc2ccc(C#N)cc2)n1 | – | 0.68 | – | – | – | – | Activity [15]: 242%
14 | N#Cc1ccc(Nc2nc(Cc3c(Cl)cccc3Cl)cc(NCC(O)c3ccccc3)n2)cc1 (stereo unspecified) | – | 1.67 | – | – | – | – | Activity [15]: 244%
15 | COc1c(C#N)ccc2[nH]c(-c3nc4n(n3)CCO[C@H]4c3cccc(F)c3C(F)(F)F)cc12 | 0.059 | 0.059 | 1.7 | 9.6 | 19 | 2 | Fu [6]: 0.09%; Drug uptake(free) [7]: 0.009 µM
16 | N#Cc1ccc2[nH]c(-c3nc4n(n3)CCCC4c3ccccc3C(F)(F)F)cc2c1 (racemic) | 0.117 | 0.186 | – | – | – | – | –
17 | COc1c(C#N)ccc2[nH]c(-c3cn4c(n3)[C@H](c3cc(C(F)(F)F)ccc3F)OCC4)cc12 | 0.041 | 0.074 | 10.6 | 16.3 | 41 | 35 | –
18 | COc1c(C#N)ccc2[nH]c(-c3cn4c(n3)C(C(C)c3ccc(F)cc3)OCC4)cc12 (stereo unspecified) | 0.219 | 0.339 | – | – | – | – | –
19 | COc1c(C#N)ccc2[nH]c(-c3cn4c(n3)[C@H](c3ccccc3Cl)C[C@@H](C)C4)cc12 (racemic) | 0.015 | – | – | – | – | – | –
20 | COc1c(C#N)ccc2[nH]c(-c3nc4n(n3)CCO[C@H]4c3cc(C(F)(F)F)ccc3F)cc12 | 0.098 | 0.107 | – | – | – | – | –
21 | COc1c(C#N)ccc2[nH]c(-c3cn4c(n3)[C@@H](c3ccccc3C(F)(F)F)OCC4)cc12 | 0.347 | 0.251 | – | – | – | – | –
22 | COc1c(C#N)ccc2[nH]c(-c3cn4c(n3)C(c3ccccc3Cl)CC(O)(CO)C4)cc12 (stereo unspecified) | 0.039 | – | – | – | – | – | –
23 | COc1c(C#N)ccc2[nH]c(-c3cn4c(n3)[C@H](c3ccccc3Cl)O[C@@H](C)C4)cc12 | 0.066 | – | – | – | – | – | –
24 | COc1c(C#N)ccc2[nH]c(-c3cn4c(n3)C(c3ccccc3Cl)CC(C)(O)C4)cc12 (stereo unspecified) | 0.022 | – | – | – | – | – | –

The next lines start with results.

Row | IC50 (Gamma-secretase) [µM] | IC50 [1] [µM] | concentration at 4 h [2] [µM] | concentration at 4 h [3] [µM] | SMILES | Activity (Mus musculus [4]) [%] | inhibition in vivo at 30 mg/kg (Mus musculus [5]) [%] | further results
25 | 0.036 | 0.036 to 0.038 | – | – | COc1c(C#N)ccc2[nH]c(-c3nc4n(n3)CCCC4c3ccccc3C(F)(F)F)cc12 (racemic) | – | – | –
26 | 0.018 | 0.019 | 8.4 | 16.4 | COc1c(C#N)ccc2[nH]c(-c3cn4c(n3)[C@H](c3ccccc3C(F)(F)F)OCC4)cc12 (single isomer, unassigned) | 10 | 73 | Fu [6]: 0.21%; Drug uptake(free) [7]: 0.034 µM
27 | 0.019 | 0.049 | 17.8 | 14 | COc1nc(-c2nc(Nc3cc(F)cc(C(F)(F)F)c3)n(C)n2)ccc1-n1cnc(C)c1 | 53 | 55 | Kp at 4 h [8]: 0.8; metabolised at 0.25 h, 1 µM [9]: 4%; inhibition at 3 µM (hERG (KCNH2)): 52%; IC50 (Cytochrome P450 2C19): 22.1 µM; IC50 (Cytochrome P450 2D6): 16 µM; IC50 (Cytochrome P450 2C9): 12.3 µM; metabolised at 0.25 h, 1 µM [10]: 10%; IC50 [11]: > 10 µM; Activity (Cytochrome P450 3A4): Active; solubility kinetic [12]: 39 µM (≈ 17.4 µg/mL); Fu [6]: 0.5%; metabolised at 0.25 h, 1 µM [13]: 0%; logP [14]: 4.24; Drug uptake(free) [7]: 0.069 µM
28 | – | 0.007 | – | – | COc1nc(Nc2cccc3c2nc(-c2cccc(C(F)(F)F)c2)n3C)ccc1-n1cnc(C)c1 | – | – | –
29 | – | 0.011 | – | – | COc1nc(/C=C/c2nc3n(n2)CCC[C@H]3c2ccccc2C(F)(F)F)ccc1-n1cnc(C)c1 [E-2212] | – | – | –
30 | 0.072 | 0.041 | – | – | COc1c(C#N)ccc2[nH]c(-c3nc4n(n3)CCOC4c3ccccc3C(F)(F)F)cc12 (racemic) | – | – | –
31 | 0.032 | 0.034 | 1.52 | 1.71 | COc1c(C#N)ccc2[nH]c(-c3nc4n(n3)CCO[C@H]4c3ccc(F)cc3C)cc12 | -12 | 5 | –
32 | 0.031 | 0.019 | 2.5 | 5.5 | COc1c(C#N)ccc2[nH]c(-c3nc4n(n3)CCO[C@H]4c3cccc(F)c3C)cc12 | 60 | 33 | Fu [6]: 0.17%; Drug uptake(free) [7]: 0.009 µM
33 | 0.026 | 0.023 | 8.3 | 23.8 | COc1c(C#N)ccc2[nH]c(-c3cn4c(n3)[C@H](c3ccccc3Cl)OCC4)cc12 | 61 | 60 | Fu [6]: 0.47%; Drug uptake(free) [7]: 0.112 µM
34 | 0.045 | 0.042 | 5.4 | 10.5 | COc1c(C#N)ccc2[nH]c(-c3nc4n(n3)CCO[C@H]4c3ccccc3C(F)(F)F)cc12 | 39 | 46 | –
35 | 0.025 | 0.028 | 0.75 | 0.69 | COc1c(C#N)ccc2[nH]c(-c3nc4n(n3)CCCC4c3ccc(F)cc3C)cc12 (racemic) | -9 | 45 | –
36 | 0.036 | 0.042 | 11.3 | 18.7 | COc1c(C#N)ccc2[nH]c(-c3cn4c(n3)[C@H](c3c(F)cccc3C(F)(F)F)OCC4)cc12 | 136 | 40 | –
37 | 0.023 | 0.016 | 9.2 | 6.9 | COc1c(C#N)ccc2[nH]c(-c3cn4c(n3)[C@H](c3ccc(F)cc3C)OCC4)cc12 | 122 | 45 | Fu [6]: 0.23%; Drug uptake(free) [7]: 0.016 µM
38 | – | 0.046 | – | – | Cc1cn(-c2ccc3[nH]c(-c4nc5n(n4)CCCC5c4ccccc4C(F)(F)F)cc3c2)cn1 (stereo unspecified) | – | – | –

From ChEMBL document CHEMBL4387734, “Design and synthesis of a novel series of cyanoindole derivatives as potent γ-secretase modulators” (Bioorg Med Chem Lett, 2019)
